Activity calls are given as the source filed them. The rule behind the calls is not given here.
Tests used:
Rattus norvegicus [1] = organism: Rattus norvegicus; assay: Positive allosteric modulation of rat brain AMPA receptor assessed as potentiation of 2 fold of (S)-AMPA-induced current amplitude by FlipR method
In short: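 Primary neuron cultures from rat embryonic cortex were stimulated with 300 μM AMPA. Membrane depolarization was read with a fluorescent membrane-potential dye in an imaging plate reader. Reported value is the drug concentration doubling the AMPA-induced fluorescence; n = 3, mean ± SEM (some n = 2).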

Rattus norvegicus [2] = organism: Rattus norvegicus; assay: Positive allosteric modulation of rat cortex AMPA receptor expressed in Xenopus laevis oocytes assessed as potentiation of (S)-AMPA-induced current amplitude at 10 uM by voltage clamp technique relative to (S)-AMPA; type: cell-based
In short: (§1)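 Two-electrode voltage clamp at room temperature on Xenopus laevis oocytes expressing rat cortex poly(A+) mRNA, using 10 μM (S)-AMPA. Oocytes were pre-screened with 100 μM S22286, applied 45 s before, 30 s during and 30 s after AMPA; those with under 130-fold potentiation were excluded. Read-outs were drug concentrations for 2-fold or 5-fold current increase, EC50, and maximal effect as % of the AMPA current; n ≥ 3.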

Rattus norvegicus [3] = organism: Rattus norvegicus; assay: Positive allosteric modulation of rat cortex AMPA receptor expressed in Xenopus laevis oocytes assessed as concentration required to 2 fold potentiation of (S)-AMPA-induced current amplitude by voltage clamp technique; type: cell-based; in short: as §1
Rattus norvegicus [4] = organism: Rattus norvegicus; assay: Positive allosteric modulation of AMPA receptor in rat hippocampal CA1 region assessed as potentiation of AMPA-induced excitatory postsynaptic field potential amplitude in CA1 region at 10 uM relative to basal value; type: tissue-based; conditions: Hippocampus
In short: (§2)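 Rat hippocampal slices were perfused with medium containing 1.2 mM Mg2+. EPSfPs were evoked in CA1 by Schaffer collateral stimulation, with compound at 10 μM. Area, amplitude and half-width were each normalized to the pre-application value (100%); n = 3.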

Rattus norvegicus [5] = organism: Rattus norvegicus; assay: Positive allosteric modulation of AMPA receptor in rat hippocampal CA1 region assessed as potentiation of AMPA-induced excitatory postsynaptic field potential area in CA1 region at 10 uM relative to basal value; type: tissue-based; conditions: Hippocampus; in short: as §2
Mus musculus [6] = assay: Toxicity in mouse assessed as hypothermia at 30 mg/kg, po; type: organism-based; set-up: dose 30 mg/kg, route oral; conditions: in vivo
In short: (§3)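 Irwin test in mice: a single oral dose of 30 mg/kg, five animals per compound. Behavioural and physiological changes were recorded, including body temperature at 30 min post-dose.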

Rattus norvegicus [7] = organism: Rattus norvegicus; assay: Positive allosteric modulation of AMPA receptor in rat hippocampal CA1 region assessed as potentiation of AMPA-induced excitatory postsynaptic field potential half-width in CA1 region at 10 uM relative to basal value; type: tissue-based; conditions: Hippocampus; in short: as §2
Mus musculus [8] = assay: Toxicity in mouse assessed as hypothermia at 30 mg/kg, po after 30 mins; type: organism-based; set-up: dose 30 mg/kg, route oral; conditions: in vivo, 0.5 h; in short: as §3
Mus musculus [9] = assay: Cognitive enhancing effect in CD-1 mouse assessed as recognition of familiar object at 0.3 to 1 mg/kg, po after 1 hr by object recognition test; type: functional, organism-based
In short: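 Three-session object recognition test in CD1 mice, with a 24 h interval between sessions. Dosing was oral, 1 h before each session. Read-out was a discrimination index: exploration time of the new object minus that of the familiar object in the last session. n = 13; one-way ANOVA versus control.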

Rattus norvegicus [10] = organism: Rattus norvegicus; assay: Agonist activity at AMPA receptor in Wistar rat hippocampus assessed as [3H]-NA release at 300 uM relative to control
In short: (§4)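 Transverse hippocampal slices (300 μm) were loaded with [3H]noradrenaline ([…]) for 30 min at 37 °C, rinsed, then superfused with Krebs buffer, (S)-AMPA, or (S)-AMPA plus compound. Superfusate was collected in 5 min fractions and counted by scintillation. Fractional release was normalized to total radioactivity in all fractions plus tissue. Compound alone was compared with basal DMSO release, and co-application with (S)-AMPA alone (100%).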

Rattus norvegicus [11] = organism: Rattus norvegicus; assay: Positive allosteric modulation of AMPA receptor in Wistar rat hippocampus assessed as potentiation of (S)-AMPA-induced [3H]-NA release at 300 uM relative to (S)-AMPA; in short: as §4
[12] = Positive allosteric modulation of rat cortex AMPA receptor expressed in Xenopus laevis oocytes assessed as potentiation of (S)-AMPA-induced current amplitude by voltage clamp technique; type: cell-based; in short: as §1
Rattus norvegicus [13] = assay: Positive allosteric modulation of AMPA receptor in Wistar rat dentate gyrus assessed as increase in field excitatory postsynaptic potential amplitude at 30 mg/kg, ip after 1 hr; type: functional, organism-based; set-up: dose 30 mg/kg
In short: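 Anesthetized Wistar rats received 30 mg/kg ip. EPSfPs were recorded in the hippocampal dentate gyrus, with amplitude averaged over four stimuli. Values were normalized to the mean response during the 1 h baseline before injection (100%). One hour after injection, LTP was induced by tetanic stimulation and EPSfPs were followed for 3 h.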

Rattus norvegicus [14] = assay: Positive allosteric modulation of AMPA receptor in Wistar rat dentate gyrus assessed as increase in tetanus-induced field excitatory postsynaptic potential amplitude at 30 mg/kg, ip administered 1 hr prior to tetanus challenge measured after 3 hrs relative to vehicle-treated control; type: functional, organism-based; set-up: dose 30 mg/kg
In short: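 Anaesthetised Wistar rats, 30 mg/kg ip. Field EPSPs recorded in hippocampal dentate gyrus, each amplitude the average of four stimuli. Values normalised to the mean of the 1 h baseline before injection, taken as 100%. LTP induced by tetanic stimulation 1 h after injection, then EPSPs followed for 3 h.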

Rattus norvegicus [15] = organism: Rattus norvegicus; assay: Positive allosteric modulation of rat cortex AMPA receptor expressed in Xenopus laevis oocytes assessed as concentration required to 5 fold potentiation of (S)-AMPA-induced current amplitude by voltage clamp technique; type: cell-based; in short: as §1
Mus musculus [16] = assay: Toxicity in mouse assessed as reduction in body temperature at 30 mg/kg, ip; type: organism-based; set-up: dose 30 mg/kg, route intraperitoneal; conditions: in vivo
Mus musculus [17] = assay: Acute toxicity in mouse assessed as convulsion followed by apathy at 30 mg/kg, po; type: organism-based; set-up: dose 30 mg/kg, route oral; conditions: in vivo
In short: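 Irwin screen for acute neurotoxicity in mice: single oral dose of 30 mg/kg, then behavioural and physiological state recorded (convulsions, apathy, body temperature). Five animals per compound.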

Row | SMILES | Activity (Rattus norvegicus [1]) | Emax (Rattus norvegicus [2]) | Activity (Rattus norvegicus [3]) | other results
1 | CCN1C=NS(=O)(=O)c2cc(Cl)sc21 | > 100 µM |  |  | 
2 | O=S1(=O)N=CN(CC(F)F)c2c(Cl)sc(Cl)c21 | > 100 µM |  |  | 
3 | CCN1CNS(=O)(=O)c2c(Cl)sc(Cl)c21 | > 55 µM | > 955% | 71 µM | 
4 | O=S1(=O)N=CN(CCF)c2c(Cl)sc(Cl)c21 | 20.3 µM | > 2330% | 26.5 µM | 
5 | O=S1(=O)NCNc2c(Cl)sc(Cl)c21 | > 100 µM | > 973% | 72 µM | 
6 | O=S1(=O)NCN(CC(F)F)c2cc(Cl)sc21 | 2.9 µM | 2560% | 1.6 µM | Activity (Rattus norvegicus [4]): 15.3%; Activity (Rattus norvegicus [5]): 22.7%; Activity (Mus musculus [6]): 60%; Activity (Rattus norvegicus [7]): 14.3%
7 | CCN1C=NS(=O)(=O)c2c(Cl)sc(Cl)c21 |  | > 1000% | 42 µM | 
8 | CCCN1CNS(=O)(=O)c2c(Cl)sc(Cl)c21 | > 100 µM | > 126% | > 300 µM | 
9 | CC(C)N1CNS(=O)(=O)c2sc(Cl)cc21 | 9.55 µM | 217% | 4.2 µM | 
10 | O=S1(=O)NCN(CC(F)F)c2c(Cl)sc(Cl)c21 | > 100 µM | > 227% | 235 µM | 
11 | O=S1(=O)N=CN(CCF)c2cc(Cl)sc21 | > 100 µM | 204% | > 300 µM | 
12 | CCN1CNS(=O)(=O)c2cc(Cl)sc21 | 10.4 µM | 2830% | 4.4 µM | Activity (Mus musculus [8]): Non-toxic; Activity (Mus musculus [9]): Active; Activity (Rattus norvegicus [10]): 34%; Activity (Rattus norvegicus [11]): 281%; Activity (Rattus norvegicus [4]): 3.7%; EC50 [12]: 11 µM; Activity (Rattus norvegicus [13]): Active; Activity (Rattus norvegicus [5]): 18.3%; Activity (Rattus norvegicus [7]): 11.7%; Activity (Rattus norvegicus [14]): Active; Activity (Rattus norvegicus [15]): 24 µM
13 | O=S1(=O)N=CN(CCCF)c2cc(Cl)sc21 | 100 µM | 107% | > 300 µM | 
14 | O=S1(=O)NCN(CCF)c2c(Cl)sc(Cl)c21 | > 100 µM | > 485% | 113 µM | 
15 | CCN1C=NS(=O)(=O)c2sc(Cl)cc21 | > 100 µM | > 175% | 172 µM | 
16 | O=S1(=O)NCN(CCCF)c2cc(Cl)sc21 | > 45.7 µM | > 3780% | 12 µM | 
17 | CCCN1CNS(=O)(=O)c2sc(Cl)cc21 | 25.1 µM | 2090% | 15 µM | 
18 | CCCN1C=NS(=O)(=O)c2sc(Cl)cc21 | > 100 µM | 2070% |  | T (Mus musculus [16]): 4.6 °C
19 | CN1C=NS(=O)(=O)c2sc(Cl)cc21 | > 100 µM |  | > 166 µM | 
20 | CCN1CNS(=O)(=O)c2sc(Cl)cc21 |  | 2270% | 3.6 µM | EC50 [12]: 9.2 µM; Activity (Rattus norvegicus [15]): 18.5 µM
21 | CC(C)N1C=NS(=O)(=O)c2sc(Cl)cc21 | > 100 µM | > 277% | > 100 µM | 
22 | O=S1(=O)NCNc2cc(Cl)sc21 | > 100 µM | 253% | 216 µM | 
23 | O=S1(=O)N=CN(CC(F)F)c2cc(Cl)sc21 | 100 µM |  |  | 
24 | O=S1(=O)N=CN(CF)c2cc(Cl)sc21 | > 100 µM |  |  | 
25 | CN1CNS(=O)(=O)c2sc(Cl)cc21 |  | > 462% | 36 µM | 
26 | CCCN1C=NS(=O)(=O)c2c(Cl)sc(Cl)c21 | > 100 µM |  |  | 
27 | O=S1(=O)NCN(CCF)c2cc(Cl)sc21 | 3.32 µM | 5600% | 2 µM | Activity (Mus musculus [17]): Toxic; Activity (Rattus norvegicus [4]): 33.7%; Activity (Rattus norvegicus [5]): 9.3%
28 | CN1C=NS(=O)(=O)c2c(Cl)sc(Cl)c21 |  | > 413% | 81 µM | 
29 | CN1CNS(=O)(=O)c2c(Cl)sc(Cl)c21 |  | 2920% | 5.4 µM | 
30 | O=S1(=O)N=CNc2c(Cl)sc(Cl)c21 |  |  | > 100 µM | 

Source: ChEMBL document CHEMBL3085641, “Development of thiophenic analogues of benzothiadiazine dioxides as new powerful potentiators of 2-amino-3-(3-hydroxy-5-methylisoxazol-4-yl)propionic acid (AMPA) receptors” (J Med Chem, 2013)
